Reference: ChEMBL document CHEMBL1137089, “Identification of putative agouti-related protein(87-132)-melanocortin-4 receptor interactions by homology molecular modeling and validation using chimeric peptide ligands” (J Med Chem, 2004)
*1 amine or outer side, *2 acyl side, *3 side chain or, on linkers, in order; H or OH if unused. Where a SMILES comes first, the peptide text is derived from it. Bridges are numbered along the chain shown (N, C = ends). [ ]: non-standard residue; d: D form. The star is where a group is joined. X4 = O=C(C(=O)[*:2])[C@H](Cc1ccccc1)N[*:1]; X3 = NN[C@@H](Cc1ccc(O)cc1)C(=O)*; Dap = NC[C@H](N)C(=O)O

What was measured:
Melanocortin receptor 4 [1] = target: T1, Melanocortin receptor 4 (Mus musculus, UniProt P56450); experiment: Inhibitory concentration towards melanocortin MC4 receptor by displacing radioligand [125I]-hAGRP(87-132)
Melanocortin receptor 4 [2] = target: T1, Melanocortin receptor 4; experiment: Inhibitory concentration towards melanocortin MC4 receptor by displacing radioligand [125I]NDP-MSH
In short: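 Whole HEK-293 cells stably expressing the mouse MC4 receptor, plated at 0.3 × 10⁶ cells/well the day before. Cells washed, lysed in NaOH/Triton X-100, and counted by γ-counter. IC50 by nonlinear least-squares fit; duplicate wells, at least two independent experiments, mean ± SD.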

[3] = target: Melanocyte-stimulating hormone receptor (Mus musculus, UniProt Q01727); experiment: Effective concentration against mouse Melanocortin 1 receptor; assay type: functional
In short: (§1)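 HEK-293 cells stably expressing the mouse melanocortin receptor (G418 selection), transiently transfected with CRE/β-galactosidase reporter. EC50 by nonlinear least-squares fit; SEM from at least three independent experiments.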

Melanocortin receptor 4 [4] = target: T1, Melanocortin receptor 4; experiment: Effective concentration against mouse melanocortin MC4 receptor; assay type: functional
In short: as §1

Melanocortin receptor 5 = Melanocortin receptor 5 (Mus musculus, UniProt P41149); experiment: Effective concentration against mouse Melanocortin 5 receptor; assay type: functional
In short: as §1

Melanocortin receptor 3 = Melanocortin receptor 3 (Mus musculus, UniProt P33033); experiment: Effective concentration against mouse Melanocortin 3 receptor; assay type: functional; settings: for Kb: read-out: pA2 (converted)
In short: as §1

T1 sequence (P56450 whole entry): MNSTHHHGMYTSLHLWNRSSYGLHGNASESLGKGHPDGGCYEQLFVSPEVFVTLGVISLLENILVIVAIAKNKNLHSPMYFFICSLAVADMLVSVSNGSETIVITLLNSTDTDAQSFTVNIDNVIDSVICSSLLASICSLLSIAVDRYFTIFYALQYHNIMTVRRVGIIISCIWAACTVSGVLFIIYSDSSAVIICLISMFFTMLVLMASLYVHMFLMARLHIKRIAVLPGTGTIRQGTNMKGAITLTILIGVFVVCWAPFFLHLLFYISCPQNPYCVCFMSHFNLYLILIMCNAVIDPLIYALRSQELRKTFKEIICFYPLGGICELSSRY
Sequence of Melanocortin receptor 3 (P33033 whole entry): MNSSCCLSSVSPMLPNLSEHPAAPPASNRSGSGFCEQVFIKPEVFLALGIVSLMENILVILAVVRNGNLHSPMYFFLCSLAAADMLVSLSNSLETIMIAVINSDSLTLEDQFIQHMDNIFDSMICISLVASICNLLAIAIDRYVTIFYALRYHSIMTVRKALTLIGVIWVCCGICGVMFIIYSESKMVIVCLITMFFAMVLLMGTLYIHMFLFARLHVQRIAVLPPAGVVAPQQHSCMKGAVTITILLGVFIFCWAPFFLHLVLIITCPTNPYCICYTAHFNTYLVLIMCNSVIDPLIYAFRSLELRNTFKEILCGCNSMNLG
Sequence of Melanocortin receptor 5 (P41149 whole entry): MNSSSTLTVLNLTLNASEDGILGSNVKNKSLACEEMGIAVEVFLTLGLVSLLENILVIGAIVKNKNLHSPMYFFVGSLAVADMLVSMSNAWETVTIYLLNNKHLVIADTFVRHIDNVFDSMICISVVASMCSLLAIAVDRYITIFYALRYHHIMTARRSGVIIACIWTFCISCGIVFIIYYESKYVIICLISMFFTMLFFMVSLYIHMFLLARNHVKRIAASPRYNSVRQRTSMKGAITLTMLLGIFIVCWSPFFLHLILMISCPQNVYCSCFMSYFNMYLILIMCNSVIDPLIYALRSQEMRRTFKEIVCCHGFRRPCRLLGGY
Sequence of Melanocyte-stimulating hormone receptor (Q01727 whole entry): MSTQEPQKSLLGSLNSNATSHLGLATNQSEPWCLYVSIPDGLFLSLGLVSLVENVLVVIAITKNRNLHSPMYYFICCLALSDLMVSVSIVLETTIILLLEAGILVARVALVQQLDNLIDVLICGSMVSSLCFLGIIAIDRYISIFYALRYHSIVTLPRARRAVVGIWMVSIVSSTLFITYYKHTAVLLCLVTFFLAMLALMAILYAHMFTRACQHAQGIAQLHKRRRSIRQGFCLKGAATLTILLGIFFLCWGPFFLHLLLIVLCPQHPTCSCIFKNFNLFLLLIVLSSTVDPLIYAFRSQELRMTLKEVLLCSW

Row | Structure (SMILES) | IC50 (Melanocortin receptor 4 [1]) [µM] | IC50 (Melanocortin receptor 4 [2]) [µM] | EC50 [3] [µM] | EC50 (Melanocortin receptor 4 [4]) [µM] | EC50 (Melanocortin receptor 5) [µM] | Kb (Melanocortin receptor 3) [µM] | EC50 (Melanocortin receptor 3) [µM]
1 | C[C@@H]1NC(=O)[C@H](CC(N)=O)NC(=O)[C@H](Cc2c[nH]c3ccccc23)NC(=O)[C@H](CCCNC(=N)N)NC(=O)[C@@H](Cc2ccccc2)NC(=O)[C@@H](NC(=O)[C@@H](N)Cc2ccc(O)cc2)CC(=O)NC[C@@H](C(=O)N[C@@H](Cc2ccc(O)cc2)C(N)=O)NC(=O)[C@H](Cc2ccccc2)NC1=O (H-YD[dF]RWNAF[Dap]Y-NH2; lactam 2-9) | 3.1 | 6.8 | – | – | – | – | –
2 | C[C@@H]1NC(=O)[C@H](CC(N)=O)NC(=O)[C@H](Cc2ccccc2)NC(=O)[C@H](Cc2ccccc2)NC(=O)[C@H](CCCNC(=N)N)NC(=O)[C@@H](NC(=O)[C@@H](N)Cc2ccc(O)cc2)CC(=O)NC[C@@H](C(=O)N[C@@H](Cc2ccc(O)cc2)C(N)=O)NC(=O)[C@H](Cc2ccccc2)NC1=O | 3.2 | 4.8 | – | – | – | – | –
3 | C[C@@H]1NC(=O)[C@H](CC(N)=O)NC(=O)[C@H](Cc2ccccc2)NC(=O)[C@H](Cc2ccccc2)NC(=O)[C@H](CCCNC(=N)N)NC(=O)[C@H](Cc2c[nH]cn2)NC(=O)[C@@H](NC(=O)[C@@H](N)Cc2ccc(O)cc2)CC(=O)NC[C@@H](C(=O)N[C@@H](Cc2ccc(O)cc2)C(N)=O)NC(=O)[C@H](Cc2ccccc2)NC1=O (H-YDHRFFNAF[Dap]Y-NH2; lactam 2-10) | – | – | 13.3 | > 100 | > 100 | – | –
4 | CSCC[C@@H]1NC(=O)[C@H](C)NC(=O)[C@H]([C@@H](C)O)NC(=O)CNC(=O)[C@H](CC(C)C)NC(=O)[C@H](CCCCN)NC(=O)[C@H](CCCN=C(N)N)NC(=O)[C@@H]2CSSSSC[C@@H]3NC(=O)[C@@H]4CCCN4C(=O)[C@H](C(C)C)NC(=O)[C@H](CCC(N)=O)NC(=O)[C@H](CCC(N)=O)NC(=O)CNC(=O)[C@H](CC(C)C)NC(=O)[C@@H]4CSSSSC[C@H](NC(=O)[C@H]([C@@H](C)O)NC(=O)[C@H](C)NC(=O)[C@H](CSSSSC[C@@H](C(=O)N[C@@H](CO)C(=O)N[C@@H](CCCN=C(N)N)C(=O)N[C@H](C(=O)O)[C@@H](C)O)NC(=O)[C@@H]5CCCN5C(=O)[C@H](CC(N)=O)NC1=O)NC(=O)[C@@H]1CCCN1C(=O)[C@H](CC(=O)O)NC(=O)[C@H](CSSSSC[C@H](N)C(=O)N[C@@H](C(C)C)C(=O)N[C@@H](CCCN=C(N)N)C(=O)N[C@@H](CC(C)C)C(=O)N[C@@H](Cc1c[nH]cn1)C(=O)N[C@@H](CCC(=O)O)C(=O)N[C@@H](CO)C(=O)N4)NC3=O)C(=O)N[C@@H](Cc1ccc(O)cc1)C(=O)N[C@H]1CSSSSC[C@H](NC(=O)[C@H](Cc3ccccc3)NC(=O)[C@H](C)NC(=O)[C@H](CC(N)=O)NC(=O)[C@H](Cc3ccccc3)NC(=O)[C@H](Cc3ccccc3)NC(=O)[C@H](CCCN=C(N)N)NC1=O)C(=O)N[C@@H](Cc1ccc(O)cc1)C(=O)N2 | 0.00548 | – | > 100 | – | – | 0.00126 | –
5 | C[C@@H]1NC(=O)[C@H](CC(N)=O)NC(=O)[C@@H](Cc2ccccc2)NC(=O)[C@H](CCCNC(=N)N)NC(=O)[C@H](Cc2c[nH]c3ccccc23)NC(=O)[C@@H](NC(=O)[C@@H](N)Cc2ccc(O)cc2)CC(=O)NC[C@@H](C(=O)N[C@@H](Cc2ccc(O)cc2)C(N)=O)NC(=O)[C@H](Cc2ccccc2)NC1=O (H-YDWR[dF]NAF[Dap]Y-NH2; lactam 2-9) | > 10 | – | 6.12 | 15.9 | 2.22 | – | –
6 | C[C@@H]1NC(=O)[C@@H](CC(N)=O)NC(=O)[C@H](Cc2ccccc2)NC(=O)[C@@H](Cc2ccccc2)NC(=O)[C@H](CCCN=C(N)N)NC(=O)[C@@H](NC(=O)[C@@H](N)Cc2ccc(O)cc2)CC(=O)NC[C@@H](C(=O)N[C@@H](Cc2ccc(O)cc2)C(=O)O)NC(=O)[C@@H](Cc2ccccc2)NC1=O | – | – | – | – | – | 2 | –
7 | C[C@@H]1NC(=O)[C@H](CC(N)=O)NC(=O)[C@H](Cc2c[nH]c3ccccc23)NC(=O)[C@H](CCCNC(=N)N)NC(=O)[C@H](Cc2ccccc2)NC(=O)[C@@H](NC(=O)[C@@H](N)Cc2ccc(O)cc2)CC(=O)NC[C@@H](C(=O)N[C@@H](Cc2ccc(O)cc2)C(N)=O)NC(=O)[C@H](Cc2ccccc2)NC1=O (H-YDFRWNAF[Dap]Y-NH2; lactam 2-9) | 4.1 | 9.2 | 19.7 | 13.4 | 3.9 | – | –
8 | CNC(=O)C[C@@H]1NC(=O)[C@H](C)NC(=O)[C@H](C)NC(=O)[C@H](C)NC(=O)[C@@H](NC(=O)[C@H](Cc2ccc(O)cc2)NN)CC(=O)NC[C@@H](C(=O)N[C@@H](Cc2ccc(O)cc2)C(N)=O)NC(=O)C(=O)[C@H](Cc2ccccc2)NC(=O)[C@H](C)NC1=O (X3-DAAAD(NHMe)A[X4][Dap]Y-NH2; lactam 1-8) | – | – | – | – | – | – | > 100
9 | C[C@@H]1NC(=O)[C@H](CC(N)=O)NC(=O)[C@H](Cc2ccccc2)NC(=O)[C@H](CCCNC(=N)N)NC(=O)[C@H](Cc2c[nH]c3ccccc23)NC(=O)[C@@H](NC(=O)[C@@H](N)Cc2ccc(O)cc2)CC(=O)NC[C@@H](C(=O)N[C@@H](Cc2ccc(O)cc2)C(N)=O)NC(=O)[C@H](Cc2ccccc2)NC1=O (H-YDWRFNAF[Dap]Y-NH2; lactam 2-9) | 7.3 | 10.3 | – | – | – | – | –
